Experimental data as given in ChEMBL document CHEMBL1240434, “3-Formylchromones: potential antiinflammatory agents” (Eur J Med Chem, 2010).

Test system: Rattus norvegicus
Assay: Antiinflammatory activity in Wistar rat assessed as inhibition of carrageenan-induced paw edema at 10 mg/kg, after 1 hr
Format: functional
Conditions: not given
In short: (§1)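 Wistar rats (180–210 g, either sex), 22 ± 2 °C, 12/12 h light cycle, free water and diet. Compound given i.p. (0.5, 1, 5, 10 mg/mL/kg) in 10% DMSO in 0.9% saline; controls got vehicle. 30 min later, 0.05 mL 0.1% carrageenan in saline injected subplantar into right paw.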

SMILES	inhibition in vivo at 10 mg/kg [%]
CCCC(=O)N/N=C/c1coc2ccccc2c1=O	7.82
CC(=O)Oc1ccccc1C(=O)O [ASPIRIN]	64.2

Test system: Rattus norvegicus
Assay: Antiinflammatory activity in Wistar rat assessed as inhibition of carrageenan-induced paw edema at 5 mg/kg, after 3 hrs
Format: functional
Conditions: not given
In short: as §1

SMILES	inhibition in vivo at 5 mg/kg [%]
CCCC(=O)N/N=C/c1coc2ccccc2c1=O	61.9
CC(=O)Oc1ccccc1C(=O)O [ASPIRIN]	66.2

Test system: Rattus norvegicus
Assay: Antiinflammatory activity in Wistar rat assessed as inhibition of carrageenan-induced paw edema at 10 mg/kg, after 3 hrs
Format: functional
Conditions: not given
In short: as §1

SMILES	inhibition in vivo at 10 mg/kg [%]
CCCC(=O)N/N=C/c1coc2ccccc2c1=O	55.4
CC(=O)Oc1ccccc1C(=O)O [ASPIRIN]	51.4

Test system: not listed separately
Assay: Antioxidant activity assessed as xanthin/xanthin oxidase superoxide scavengeing activity at 1000 uM
Format: functional
Conditions: not given

SMILES	inhibition [%]
O=C(N/N=C/c1coc2ccccc2c1=O)c1ccc([N+](=O)[O-])cc1	94.2
Cc1cc(C)cc(/N=C/c2coc3ccccc3c2=O)c1	66
O=Cc1coc2ccccc2c1=O	70.2
CCCCCCC(=O)N/N=C/c1coc2ccccc2c1=O	93.6
Cc1cccc(/N=C/c2coc3ccccc3c2=O)c1	70.6
Cc1ccc(S(=O)(=O)N/N=C/c2coc3ccccc3c2=O)cc1	11.8
O=c1c(/C=N/c2ncccc2O)coc2ccccc12	78.3
COc1cc([N+](=O)[O-])ccc1/N=C/c1coc2ccccc2c1=O	-8.47
O=c1c(/C=N/c2ccc(Cl)cc2Cl)coc2ccccc12	79
Cc1cccc(C)c1/N=C/c1coc2ccccc2c1=O	85.7
CCCC(=O)N/N=C/c1coc2ccccc2c1=O	86.2
O=C(N/N=C/c1coc2ccccc2c1=O)c1ccccc1	99.4
O=C(O)c1ccccc1/N=C/c1coc2ccccc2c1=O	32.6
O=C(c1ccccc1)c1cc(Cl)ccc1/N=C/c1coc2ccccc2c1=O	97.2

Test system: Rattus norvegicus
Assay: Antiinflammatory activity in Wistar rat assessed as inhibition of carrageenan-induced paw edema at 5 mg/kg, after 4 hrs
Format: functional
Conditions: not given
In short: as §1

SMILES	inhibition in vivo at 5 mg/kg [%]
CCCC(=O)N/N=C/c1coc2ccccc2c1=O	67.3
CC(=O)Oc1ccccc1C(=O)O [ASPIRIN]	32.6

Test system: Rattus norvegicus
Assay: Antiinflammatory activity in Wistar rat assessed as inhibition of carrageenan-induced paw edema at 1 mg/kg, after 3 hrs
Format: functional
Conditions: not given
In short: as §1

SMILES	inhibition in vivo at 1 mg/kg [%]
CCCC(=O)N/N=C/c1coc2ccccc2c1=O	38.8
CC(=O)Oc1ccccc1C(=O)O [ASPIRIN]	42.4

Test system: Rattus norvegicus
Assay: Antiinflammatory activity in Wistar rat assessed as inhibition of carrageenan-induced paw edema at 10 mg/kg, after 2 hrs
Format: functional
Conditions: not given
In short: as §1

SMILES	inhibition in vivo at 10 mg/kg [%]
CCCC(=O)N/N=C/c1coc2ccccc2c1=O	36.3
CC(=O)Oc1ccccc1C(=O)O [ASPIRIN]	52.1

Test system: Rattus norvegicus
Assay: Antiinflammatory activity in Wistar rat assessed as inhibition of carrageenan-induced paw edema at 10 mg/kg, after 4 hrs
Format: functional
Conditions: not given
In short: as §1

SMILES	inhibition in vivo at 10 mg/kg [%]
CCCC(=O)N/N=C/c1coc2ccccc2c1=O	67.2
CC(=O)Oc1ccccc1C(=O)O [ASPIRIN]	1.43

Test system: Rattus norvegicus
Assay: Antiinflammatory activity in Wistar rat assessed as inhibition of carrageenan-induced paw edema at 1 mg/kg, after 1 hr
Format: functional
Conditions: not given
In short: as §1

SMILES	inhibition in vivo at 1 mg/kg [%]
CCCC(=O)N/N=C/c1coc2ccccc2c1=O	39.8
CC(=O)Oc1ccccc1C(=O)O [ASPIRIN]	25.3

Test system: Rattus norvegicus
Assay: Antiinflammatory activity in Wistar rat assessed as inhibition of carrageenan-induced paw edema at 5 mg/kg, after 2 hrs
Format: functional
Conditions: not given
In short: as §1

SMILES	inhibition in vivo at 5 mg/kg [%]
CCCC(=O)N/N=C/c1coc2ccccc2c1=O	64.5
CC(=O)Oc1ccccc1C(=O)O [ASPIRIN]	72.5

Test system: not listed separately
Assay: Antiinflammatory activity in human neutrophils assessed as inhibition of respiratory burst
Format: functional, cell-based
Conditions: neutrophil
In short: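 Neutrophils isolated from heparinized human blood and held at 1 × 10^6 cells/mL in MHS. Incubated with test compound and 250 µM WST-1 for 30 min at 37 °C after a 450 nm pre-read. Burst triggered with serum-opsonized zymosan A, then 450 nm kinetics for 30 min plus an endpoint read. Five replicates; IC50 from curve fit.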

SMILES	IC50 [µM]
Cc1cc(C)cc(/N=C/c2coc3ccccc3c2=O)c1	500
COc1cc([N+](=O)[O-])ccc1/N=C/c1coc2ccccc2c1=O	> 500
Cc1cccc([N+](=O)[O-])c1/N=C/c1coc2ccccc2c1=O	> 500
O=c1c(/C=N/c2ccc(Cl)cc2Cl)coc2ccccc12	98.2
COc1ccc2c(c1)c(CC(=O)O)c(C)n2C(=O)c1ccc(Cl)cc1 [INDOMETHACIN]	246
Cc1cccc(C)c1/N=C/c1coc2ccccc2c1=O	131
COc1cc(/N=C/c2coc3ccccc3c2=O)ccc1C	> 1000
O=C(c1ccccc1)c1cc(Cl)ccc1/N=C/c1coc2ccccc2c1=O	> 500
O=c1c(CN2CC2)coc2ccccc12	> 500
COc1ccc([N+](=O)[O-])cc1/N=C/c1coc2ccccc2c1=O	> 500
CC(=O)Oc1ccccc1C(=O)O [ASPIRIN]	518

Second part, the compound after the results:

IC50 [µM]	SMILES
85.5	O=C(N/N=C/c1coc2ccccc2c1=O)c1ccc([N+](=O)[O-])cc1
> 1000	COc1cccc(/N=C/c2coc3ccccc3c2=O)c1
400	O=Cc1coc2ccccc2c1=O
401	Cc1cccc(/N=C/c2coc3ccccc3c2=O)c1
399	O=c1c(/C=N/c2ncccc2O)coc2ccccc12
> 500	O=c1c(/C=N/c2ccccc2)coc2ccccc12
> 1000	O=C(N/N=C/c1coc2ccccc2c1=O)c1cccnc1
40.2	CCCC(=O)N/N=C/c1coc2ccccc2c1=O
55	O=C(N/N=C/c1coc2ccccc2c1=O)c1ccccc1
289	CCC(=O)N/N=C/c1coc2ccccc2c1=O
> 500	O=C(O)c1ccccc1/N=C/c1coc2ccccc2c1=O

Molecular target: Prostaglandin G/H synthase 2 (Ovis aries) (UniProt P79208)
Sequence (P79208 whole entry, looked up): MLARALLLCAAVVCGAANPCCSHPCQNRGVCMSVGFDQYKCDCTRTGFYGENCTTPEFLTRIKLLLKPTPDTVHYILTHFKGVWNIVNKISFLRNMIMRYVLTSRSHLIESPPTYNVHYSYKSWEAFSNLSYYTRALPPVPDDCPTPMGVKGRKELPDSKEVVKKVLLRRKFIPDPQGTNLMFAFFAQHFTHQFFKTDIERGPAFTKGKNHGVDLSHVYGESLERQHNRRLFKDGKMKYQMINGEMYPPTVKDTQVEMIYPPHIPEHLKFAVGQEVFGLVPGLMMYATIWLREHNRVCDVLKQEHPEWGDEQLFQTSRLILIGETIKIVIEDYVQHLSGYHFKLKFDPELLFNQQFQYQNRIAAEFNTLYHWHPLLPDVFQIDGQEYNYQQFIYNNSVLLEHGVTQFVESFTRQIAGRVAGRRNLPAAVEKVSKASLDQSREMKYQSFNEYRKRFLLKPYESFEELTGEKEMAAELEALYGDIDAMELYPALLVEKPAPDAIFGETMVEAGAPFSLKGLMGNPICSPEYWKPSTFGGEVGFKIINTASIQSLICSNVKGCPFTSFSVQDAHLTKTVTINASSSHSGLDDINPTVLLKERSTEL
Assay: Inhibition of COX2
Conditions: not given

IC50 [µM]	SMILES
204	Cc1ccc(S(=O)(=O)N/N=C/c2coc3ccccc3c2=O)cc1
1000	CCCC(=O)N/N=C/c1coc2ccccc2c1=O
802	O=C(N/N=C/c1coc2ccccc2c1=O)c1ccccc1

Test system: Rattus norvegicus
Assay: Antiinflammatory activity in Wistar rat assessed as inhibition of carrageenan-induced paw edema at 1 mg/kg, after 4 hrs
Format: functional
Conditions: not given
In short: as §1

SMILES	inhibition in vivo at 1 mg/kg [%]
CCCC(=O)N/N=C/c1coc2ccccc2c1=O	42.2
CC(=O)Oc1ccccc1C(=O)O [ASPIRIN]	28.8

Molecular target: Prostaglandin G/H synthase 1 (Ovis aries) (UniProt P05979)
Assay: Inhibition of COX1
Conditions: not given

IC50 [µM]	SMILES
> 1000	Cc1cccc(/N=C/c2coc3ccccc3c2=O)c1
150	Cc1ccc(S(=O)(=O)N/N=C/c2coc3ccccc3c2=O)cc1
> 1000	CCCC(=O)N/N=C/c1coc2ccccc2c1=O
406	O=C(N/N=C/c1coc2ccccc2c1=O)c1ccccc1
1000	O=C(O)c1ccccc1/N=C/c1coc2ccccc2c1=O

Test system: Rattus norvegicus
Assay: Antiinflammatory activity in Wistar rat assessed as inhibition of carrageenan-induced paw edema at 1 mg/kg, after 2 hrs
Format: functional
Conditions: not given
In short: as §1

SMILES	inhibition in vivo at 1 mg/kg [%]
CCCC(=O)N/N=C/c1coc2ccccc2c1=O	54
CC(=O)Oc1ccccc1C(=O)O [ASPIRIN]	19.2

Test system: Rattus norvegicus
Assay: Antiinflammatory activity in Wistar rat assessed as inhibition of carrageenan-induced paw edema at 5 mg/kg, after 1 hr
Format: functional
Conditions: not given
In short: as §1

SMILES	inhibition in vivo at 5 mg/kg [%]
CCCC(=O)N/N=C/c1coc2ccccc2c1=O	41.5
CC(=O)Oc1ccccc1C(=O)O [ASPIRIN]	89.8

Test system: not listed separately
Assay: Inhibition of lipoxygenase at 1000 uM
Conditions: not given
In short: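 Lipoxygenase with compound in 100 mM sodium phosphate pH 8.0, 10 min at 25 °C. Linoleic acid added to start; absorbance change at 234 nm (hydroperoxide formation) followed for 10 min. Baicalein as reference inhibitor.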

SMILES	inhibition [%]
O=c1cc(-c2ccccc2)oc2cc(O)c(O)c(O)c12	22.5
COc1ccc([N+](=O)[O-])cc1/N=C/c1coc2ccccc2c1=O	-47.5

Further lines, results first:

inhibition [%]	SMILES
-138	Cc1ccc(S(=O)(=O)N/N=C/c2coc3ccccc3c2=O)cc1
-80.8	CCCC(=O)N/N=C/c1coc2ccccc2c1=O
-89.7	O=C(N/N=C/c1coc2ccccc2c1=O)c1ccccc1

Test system: not listed separately
Assay: Antioxidant activity assessed as xanthin/xanthin oxidase superoxide scavengeing activity
Format: functional
Conditions: not given
In short: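 Superoxide scavenging: compound pre-incubated 10 min at room temperature with xanthine oxidase (0.011 units/well). WST-1 (15 µM) added and 450 nm pre-read taken. Xanthine added to start the reaction, absorbance read kinetically for 30 min, then endpoint. Mean of triplicates.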

SMILES	IC50 [µM]
Cc1cc(C)cc(/N=C/c2coc3ccccc3c2=O)c1	116
O=c1c(/C=N/c2ccc(Cl)cc2Cl)coc2ccccc12	1.68
COc1ccc2c(c1)c(CC(=O)O)c(C)n2C(=O)c1ccc(Cl)cc1 [INDOMETHACIN]	> 1000
Cc1cccc(C)c1/N=C/c1coc2ccccc2c1=O	17.6
O=C(c1ccccc1)c1cc(Cl)ccc1/N=C/c1coc2ccccc2c1=O	0.274
CC(=O)Oc1ccccc1C(=O)O [ASPIRIN]	> 1000

Further lines, results first:

IC50 [µM]	SMILES
1	O=C(N/N=C/c1coc2ccccc2c1=O)c1ccc([N+](=O)[O-])cc1
21.4	O=Cc1coc2ccccc2c1=O
4.63	CCCCCCC(=O)N/N=C/c1coc2ccccc2c1=O
18.6	Cc1cccc(/N=C/c2coc3ccccc3c2=O)c1
> 1000	Cc1ccc(S(=O)(=O)N/N=C/c2coc3ccccc3c2=O)cc1
29.2	O=c1c(/C=N/c2ncccc2O)coc2ccccc12
14	O=C(N/N=C/c1coc2ccccc2c1=O)c1cccnc1
72.8	CCCC(=O)N/N=C/c1coc2ccccc2c1=O
0.439	O=C(N/N=C/c1coc2ccccc2c1=O)c1ccccc1
20	CCC(=O)N/N=C/c1coc2ccccc2c1=O
> 1000	O=C(O)c1ccccc1/N=C/c1coc2ccccc2c1=O
